Measurements reported in ChEMBL document CHEMBL1122485, “Antibacterially active substituted anilides of carboxylic and sulfonic acids” (1983).
≈ marks a conversion by molar mass, not a printed value.

These compounds were tested on Staphylococcus aureus (assay: Minimum inhibitory concentration against staphylococcus aureus ATCC 6538).
Assay type: functional
In short: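 Agar dilution: 1% stocks in 95% ethanol or water, serially diluted into nutrient agar (pH 6.8) to 1000, 100, 10 and 1 ppm. Plates were dried 30 min at 37 °C and spotted with ten drops of 24-h nutrient broth culture. Incubation was 48 h at 37 °C, in duplicate, with hexachlorophene as standard. MIC was the lowest level with no growth of any inoculum on either dish.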

SMILES | MIC [µg/mL]
O=C(O)CCCCCCC(=O)Nc1ccc(Cl)c(Cl)c1 | 100 (≈ 314 µM)
CCCCc1ccc(C(=O)Nc2cc(Cl)ccc2O)cc1 | 1000 (≈ 3290 µM)
COC(=O)CCC(=O)Nc1c(Cl)cccc1Cl | 1000 (≈ 3620 µM)
COC(=O)CCCCCCC(=O)Nc1ccc(Cl)c([N+](=O)[O-])c1 | 1000 (≈ 2920 µM)
O=C(O)CCCCCCCC(=O)Nc1ccc(Cl)c([N+](=O)[O-])c1 | 100 (≈ 292 µM)
COC(=O)CCCCCCCCC(=O)Nc1ccc(Cl)c(Cl)c1 | > 1000
CCCCCCc1ccc(C(=O)Nc2ccc(Cl)c(Cl)c2)cc1 | > 1000
O=C(O)CCCCCCCCC(=O)Nc1ccc(Cl)c(Cl)c1 | > 1000
COC(=O)CCCCCCCCC(=O)Nc1ccc(Cl)c([N+](=O)[O-])c1 | > 1000
CCCCCCCCCCCC(=O)Nc1ccc(Cl)c(Cl)c1 | 100 (≈ 290 µM)
CCCCCCCCCCCC(=O)Nc1cc([N+](=O)[O-])ccc1O | 1000 (≈ 2970 µM)
CCCc1ccc(C(=O)Nc2ccc(Cl)c(Cl)c2)cc1 | > 1000
COC(=O)CCCCCCCC(=O)Nc1ccc(Cl)c([N+](=O)[O-])c1 | 1000 (≈ 2800 µM)
CCc1ccc(C(=O)Nc2ccc(Cl)c(Cl)c2)cc1 | > 1000
O=C(O)CCCCC(=O)Nc1ccc(Cl)c([N+](=O)[O-])c1 | 100 (≈ 333 µM)
C=C(CCCCCCCCCC)C(=O)Nc1cc(Cl)cc(Cl)c1 | > 1000
COC(=O)CCCCC(=O)Nc1ccc(Cl)c([N+](=O)[O-])c1 | 100 (≈ 318 µM)
C=C(CCCCCCCCCC)C(=O)Nc1ccc(Cl)c(Cl)c1 | > 1000
O=C(O)CCCCC(=O)Nc1ccc(Cl)c(Cl)c1 | 1000 (≈ 3450 µM)
COC(=O)CCC(=O)Nc1ccc(Cl)c(Cl)c1 | 1000 (≈ 3620 µM)
O=C(O)CCC(=O)Nc1c(Cl)cccc1Cl | > 1000
O=C(O)CCCCCCC(=O)Nc1ccc(Cl)c([N+](=O)[O-])c1 | 100 (≈ 304 µM)
O=C(CCc1ccccc1)Nc1cc(Cl)ccc1O | 100 (≈ 363 µM)
CCCc1ccc(S(=O)(=O)N(Cc2ccc(Cl)cc2)c2ccc(Cl)c(Cl)c2)cc1 | > 1000
CCCc1ccc(C(=O)Nc2cc(Cl)ccc2O)cc1 | > 1000
O=S(=O)(Nc1ccc(Cl)c(Cl)c1)c1cc(Cl)ccc1Cl | 1000 (≈ 2690 µM)

SMILES | MIC [µg/mL]
O=C(Nc1ccc(Cl)c(Cl)c1)c1ccc(Cl)c(Cl)c1 | > 1000
O=C(O)CCCCCCCCC(=O)Nc1ccc(Cl)c([N+](=O)[O-])c1 | > 1000
C=C(CCCCC)C(=O)Nc1cc(Cl)ccc1O | 100 (≈ 373 µM)
COC(=O)CCCCC(=O)Nc1ccc(Cl)c(Cl)c1 | 1000 (≈ 3290 µM)
O=C(Nc1cc(Cl)ccc1O)c1ccc(Cl)c(Cl)c1 | > 1000
Cc1ccc(C(=O)Nc2ccc(Cl)c(Cl)c2)cc1 | 1000 (≈ 3570 µM)
O=C(Cc1ccccc1)Nc1ccc(Cl)c(Cl)c1 | > 1000
CCCCc1ccc(C(=O)Nc2ccc(Cl)c(Cl)c2)cc1 | 1000 (≈ 3100 µM)
CCCCCCCCCCCC(=O)Nc1ccc(Cl)c([N+](=O)[O-])c1 | > 1000
CC(CC(=O)Nc1ccc(Cl)c(Cl)c1)c1ccccc1 (centres undefined) | 10 (≈ 32.4 µM)
O=C(Nc1cc([N+](=O)[O-])ccc1O)c1ccc(Cl)c(Cl)c1 | 10 (≈ 30.6 µM)
O=C(O)CCC(=O)Nc1ccc(Cl)c(Cl)c1 | 1000 (≈ 3820 µM)
CCCCCC(=O)Nc1ccc(Cl)c(Cl)c1 | 10 (≈ 38.4 µM)
CCCCCCCCCC(=O)Nc1ccc(Cl)c([N+](=O)[O-])c1 | 10 (≈ 30.6 µM)
CCCc1ccc(C(=O)Nc2cc([N+](=O)[O-])ccc2O)cc1 | 10 (≈ 33.3 µM)
C=C(CCCC)C(=O)Nc1cc(Cl)ccc1O | 100 (≈ 394 µM)
CCCCCC(=O)Nc1ccc(Cl)c([N+](=O)[O-])c1 | 10 (≈ 36.9 µM)
COC(=O)CCCCCCC(=O)Nc1ccc(Cl)c(Cl)c1 | 1000 (≈ 3010 µM)
CCCCCCC(=O)Nc1cc([N+](=O)[O-])ccc1O | 10 (≈ 37.6 µM)
CCCc1ccc(S(=O)(=O)N(C)c2ccc(Cl)c(Cl)c2)cc1 | > 1000
O=[N+]([O-])c1ccc(O)c(NS(=O)(=O)c2ccc(Cl)c(Cl)c2)c1 | 10 (≈ 27.5 µM)
CCCCCCCCC(=O)Nc1cc([N+](=O)[O-])ccc1O | 10 (≈ 34 µM)
CC(C)c1ccc(S(=O)(=O)Nc2cc(Cl)ccc2O)cc1 | 10 (≈ 30.7 µM)
O=C(Cc1ccccc1)Nc1cc(Cl)ccc1O | 100 (≈ 382 µM)
CCCCCC(=O)Nc1cc(Cl)cc(Cl)c1 | 10 (≈ 38.4 µM)

Results, then the compound that gave them:

MIC [µg/mL] | SMILES
10 (≈ 36.5 µM) | CCCCCCC(=O)Nc1ccc(Cl)c(Cl)c1
1 (≈ 3.31 µM) | CCCCCCCCC(=O)Nc1cc(Cl)cc(Cl)c1
10 (≈ 34.9 µM) | C=C(CCCCC)C(=O)Nc1ccc(Cl)c(Cl)c1
10 (≈ 34.5 µM) | CCC(C(=O)Nc1cc(Cl)ccc1O)c1ccccc1 (centres undefined)
1 (≈ 2.96 µM) | C=C(CCCCCCCCCC)C(=O)Nc1cc(Cl)ccc1O
10 (≈ 29.4 µM) | CCCCc1ccc(S(=O)(=O)Nc2cc(Cl)ccc2O)cc1
1 (≈ 2.89 µM) | COC(=O)CCCCCCCC(=O)Nc1ccc(Cl)c(Cl)c1
10 (≈ 27.9 µM) | CCC(C)c1ccc(S(=O)(=O)Nc2ccc(Cl)c(Cl)c2)cc1 (centres undefined)
10 (≈ 29 µM) | CC(C)c1ccc(S(=O)(=O)Nc2ccc(Cl)c(Cl)c2)cc1
1 (≈ 3.33 µM) | C=C(CCCCCC)C(=O)Nc1ccc(Cl)c(Cl)c1
10 (≈ 41.4 µM) | CCCCCC(=O)Nc1cc(Cl)ccc1O
1 (≈ 3.08 µM) | C=C(CCCCCCC)C(=O)Nc1ccc(Cl)c([N+](=O)[O-])c1
1 (≈ 3.01 µM) | O=C(O)CCCCCCCC(=O)Nc1ccc(Cl)c(Cl)c1
10 (≈ 31.6 µM) | Cc1ccc(S(=O)(=O)Nc2ccc(Cl)c(Cl)c2)cc1
1 (≈ 3.38 µM) | C=C(CCCCCCC)C(=O)Nc1cc(Cl)ccc1O
1 (≈ 3.55 µM) | C=C(CCCCCC)C(=O)Nc1cc(Cl)ccc1O
1 (≈ 2.97 µM) | CCCc1ccc(S(=O)(=O)Nc2cc([N+](=O)[O-])ccc2O)cc1
10 (≈ 35.1 µM) | CCCCCCC(=O)Nc1ccc(Cl)c([N+](=O)[O-])c1
10 (≈ 29 µM) | CCCCCCCCCCCC(=O)Nc1cc(Cl)cc(Cl)c1
1 (≈ 3.07 µM) | CCCCCCCCCCCC(=O)Nc1cc(Cl)ccc1O
10 (≈ 28.2 µM) | CCCc1ccc(S(=O)(=O)Nc2ccc(Cl)c([N+](=O)[O-])c2)cc1
10 (≈ 33.7 µM) | C=C(CCCCC)C(=O)Nc1ccc(Cl)c([N+](=O)[O-])c1

MIC [µg/mL] | SMILES
10 (≈ 31.6 µM) | CCCCCCCCCC(=O)Nc1ccc(Cl)c(Cl)c1
10 (≈ 30.3 µM) | CCc1ccc(S(=O)(=O)Nc2ccc(Cl)c(Cl)c2)cc1
10 (≈ 31.6 µM) | CCCCCCCCCC(=O)Nc1cc(Cl)cc(Cl)c1
10 (≈ 39.6 µM) | CCCCCC(=O)Nc1cc([N+](=O)[O-])ccc1O
1 (≈ 3.4 µM) | O=C(CCc1ccccc1)Nc1ccc(Cl)c(Cl)c1
10 (≈ 36.7 µM) | C=C(CCCC)C(=O)Nc1cc(Cl)cc(Cl)c1
10 (≈ 30.5 µM) | C=C(CCCCCCCC)C(=O)Nc1cc(Cl)cc(Cl)c1
10 (≈ 39.1 µM) | CCCCCCC(=O)Nc1cc(Cl)ccc1O
10 (≈ 37.1 µM) | CCCCCCCC(=O)Nc1cc(Cl)ccc1O
10 (≈ 36.7 µM) | C=C(CCCC)C(=O)Nc1ccc(Cl)c(Cl)c1
1 (≈ 3.31 µM) | CCCCCCCCC(=O)Nc1ccc(Cl)c(Cl)c1
10 (≈ 31.8 µM) | C=C(CCCCCCC)C(=O)Nc1cc(Cl)cc(Cl)c1
10 (≈ 35.9 µM) | C=C(CCCCC)C(=O)Nc1cc([N+](=O)[O-])ccc1O
10 (≈ 27.9 µM) | CCCCc1ccc(S(=O)(=O)Nc2ccc(Cl)c(Cl)c2)cc1
1 (≈ 3.18 µM) | CCCCc1ccc(C(=O)Nc2cc([N+](=O)[O-])ccc2O)cc1
1 (≈ 3.36 µM) | CCCCCCCCCC(=O)Nc1cc(Cl)ccc1O
10 (≈ 32.4 µM) | CCC(C(=O)Nc1ccc(Cl)c(Cl)c1)c1ccccc1 (centres undefined)
1 (≈ 3.22 µM) | C=C(CCCCCC)C(=O)Nc1ccc(Cl)c([N+](=O)[O-])c1
1 (≈ 3.05 µM) | C=C(CCCCCCCC)C(=O)Nc1ccc(Cl)c(Cl)c1
1 (≈ 3.18 µM) | C=C(CCCCCCC)C(=O)Nc1ccc(Cl)c(Cl)c1
1 (≈ 3.23 µM) | C=C(CCCCCCCC)C(=O)Nc1cc(Cl)ccc1O
